The record followed here is ChEMBL document CHEMBL4715843, “NO-releasing STAT3 inhibitors suppress BRAF-mutant melanoma growth” (Eur J Med Chem, 2020).

Assay [1] has as its target T1, Signal transducer and activator of transcription 3 (Homo sapiens, UniProt P40763). Kind of assay: Inhibition of STAT3 phosphorylation at Y705 residues in human A-375 cells at 10 to 25 uM after 12 hrs by Western blotting analysis. Type of assay: cell-based. The note with it: dose 10-25 µM. In outline: (§1)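 Cells lysed in M-PER after 12 h drug exposure (overnight per text); 60 µg total protein run on 10% SDS-PAGE, transferred to PVDF, probed overnight at 4 °C with phospho-specific antibodies. Panel lines (U87-MG, MDA-MB-468, MIA PaCa-2, NCI-H157, A549) given 25 µM; A375 given 0, 5, 10, 25 µM. Actin and/or vinculin loading controls.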
In general terms: Immunoblotting shows a protein as a band on a membrane.

Assay [2] has as its target T1, Signal transducer and activator of transcription 3. Kind of assay: Inhibition of STAT3 phosphorylation at S727 residues in human A-375 cells at 10 to 25 uM after 12 hrs by Western blotting analysis. Type of assay: cell-based. The note with it: dose 10-25 µM. The gist of the method:
as §1

For assay [3] the target is unchanged. Kind of assay: Inhibition of STAT3 phosphorylation at Y705 residue in human SB-590885-resistant 451Lu cells measured after 12 hrs by Western blot analysis. The note with it: dose 10-25 µM. The gist of the method: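 451 Lu and MEL 1617 pairs, sensitive and resistant; resistant lines maintained in RPMI with 1 µM PLX4720. Treated with 10 and 25 µM for 12 h versus DMSO. Lysates (60 µg protein, 10% SDS-PAGE) immunoblotted for Ser727- and Tyr705-phospho-STAT3, total STAT3, total PAX3, with actin.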

Assay [4] shares this target. Kind of assay: Inhibition of STAT3 in human SB-590885-sensitive 451Lu cells assessed as reduction in STAT3 transcriptional activity measured after 12 hrs by Dual-luciferase reporter gene assay. In outline:
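Cells co-transfected with inducible STAT3-responsive firefly luciferase and constitutive Renilla luciferase constructs (40:1) using Lipofectamine 3000. After 48 h, dose series in DMSO vehicle applied for 12 h, followed by dual-luciferase readout. Firefly signal normalized to Renilla and compared with untreated cells. Run in triplicate; IC50 taken from dose–response curves.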
A general note: In a reporter assay the amount or activity of a reporter protein is the signal.

Another assay relates to MCF7. In words: Anticancer activity against human MCF7 cells assessed as cell growth inhibition at 10 uM measured after 48 hrs by SRB assay relative to control. It counts as functional. The following applies: read-out: GI. The gist of the method:
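NCI 60-cell-line screen. Cells in RPMI with 5% FBS were plated at 5,000–40,000 cells/well by doubling time and preincubated 24 h at 37 °C. Compound was added at a single 10 µM for 48 h, then cells were fixed with cold TCA (10% final) and stained with 0.4% SRB. Absorbance at 515 nm gave percent growth versus untreated control and time-zero cells.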
(In general: Sulforhodamine B stains cellular protein and so reports cell mass.)

Assay [5] has as its target T1, Signal transducer and activator of transcription 3. Kind of assay: Inhibition of STAT3 phosphorylation at Y705 residues in human MDA-MB-468 cells at 25 uM after 12 hrs by Western blotting analysis. It counts as cell-based. In outline: as §1
For assay [6] the target is unchanged. In words: Inhibition of STAT3 phosphorylation at Y705 residues in human MIA PaCa-2 cells at 25 uM after 12 hrs by Western blotting analysis. Type of assay: cell-based. In outline: as §1
For assay [7] the target is unchanged. In words: Inhibition of STAT3 phosphorylation at Y705 residues in human A549 cells at 25 uM after 12 hrs by Western blotting analysis. It counts as cell-based. In outline: as §1
Assay [8] has the same target. Kind of assay: Inhibition of STAT3 phosphorylation at Y705 residues in human A-375 cells at 5 to 10 uM after 12 hrs by Western blotting analysis. It counts as cell-based. The note with it: dose 5-10 µM. The gist of the method:
as §1

The target is the same in assay [9]. In words: Inhibition of STAT3 phosphorylation at S727 residues in human U-87 MG cells at 25 uM after 12 hrs by Western blotting analysis. Type of assay: cell-based. In outline: as §1
Assay [10] shares this target. In words: Inhibition of STAT3 phosphorylation at S727 residues in human NCI-H157 cells at 25 uM after 12 hrs by Western blotting analysis. Type of assay: cell-based. In outline: as §1
Assay [11] has the same target. In words: Inhibition of STAT3 phosphorylation at S727 residues in human A549 cells at 25 uM after 12 hrs by Western blotting analysis. It counts as cell-based. The gist of the method: as §1
The target is the same in assay [12]. In words: Inhibition of STAT3 phosphorylation at S727 residues in human A-375 cells at 5 to 10 uM after 12 hrs by Western blotting analysis. It counts as cell-based. The following applies: dose 5-10 µM. The gist of the method:
as §1

In assay [13] the target is Tyrosine-protein kinase JAK2 (Homo sapiens) (UniProt O60674). Kind of assay: Inhibition of JAK2 phosphorylation in human MDA-MB-468 cells at 25 uM after 12 hrs by Western blotting analysis. It counts as cell-based. In outline: as §1
Sequence of Tyrosine-protein kinase JAK2 (Homo sapiens) (O60674 whole entry): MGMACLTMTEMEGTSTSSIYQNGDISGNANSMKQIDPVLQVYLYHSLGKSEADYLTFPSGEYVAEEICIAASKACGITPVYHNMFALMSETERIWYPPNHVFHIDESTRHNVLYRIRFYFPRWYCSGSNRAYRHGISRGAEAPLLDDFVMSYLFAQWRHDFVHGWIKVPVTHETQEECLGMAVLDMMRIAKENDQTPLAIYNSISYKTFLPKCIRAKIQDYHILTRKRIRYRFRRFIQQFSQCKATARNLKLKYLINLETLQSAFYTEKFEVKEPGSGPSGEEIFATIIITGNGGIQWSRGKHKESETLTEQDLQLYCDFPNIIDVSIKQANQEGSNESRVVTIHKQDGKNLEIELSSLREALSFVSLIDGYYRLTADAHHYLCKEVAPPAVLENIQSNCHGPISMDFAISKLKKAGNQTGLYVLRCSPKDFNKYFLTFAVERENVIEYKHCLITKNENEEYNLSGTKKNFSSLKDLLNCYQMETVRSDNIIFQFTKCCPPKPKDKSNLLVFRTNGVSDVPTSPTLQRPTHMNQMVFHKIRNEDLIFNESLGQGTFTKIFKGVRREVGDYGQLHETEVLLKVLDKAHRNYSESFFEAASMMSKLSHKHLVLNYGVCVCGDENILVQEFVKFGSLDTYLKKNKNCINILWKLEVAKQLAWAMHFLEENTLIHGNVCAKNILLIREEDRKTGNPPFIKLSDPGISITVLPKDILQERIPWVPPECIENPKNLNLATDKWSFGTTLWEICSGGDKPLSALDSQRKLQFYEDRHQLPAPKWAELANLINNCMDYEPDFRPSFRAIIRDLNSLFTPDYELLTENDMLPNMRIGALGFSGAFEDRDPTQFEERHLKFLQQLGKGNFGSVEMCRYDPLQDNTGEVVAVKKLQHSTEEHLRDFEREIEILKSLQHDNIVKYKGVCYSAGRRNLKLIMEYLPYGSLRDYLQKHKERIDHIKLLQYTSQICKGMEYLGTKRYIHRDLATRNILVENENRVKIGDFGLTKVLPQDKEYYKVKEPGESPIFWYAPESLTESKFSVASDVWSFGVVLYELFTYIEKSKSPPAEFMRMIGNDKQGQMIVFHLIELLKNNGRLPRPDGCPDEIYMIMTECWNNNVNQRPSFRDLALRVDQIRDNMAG
Assay [14] shares this target. Kind of assay: Inhibition of JAK2 phosphorylation in human MIA PaCa-2 cells at 25 uM after 12 hrs by Western blotting analysis. It counts as cell-based. In outline:
as §1

Assay [15] shares this target. In words: Inhibition of JAK2 phosphorylation in human A549 cells at 25 uM after 12 hrs by Western blotting analysis. It counts as cell-based. The gist of the method:
as §1

In assay [16] the target is Proto-oncogene tyrosine-protein kinase Src (Homo sapiens) (UniProt P12931). In words: Inhibition of SRC phosphorylation in human A549 cells at 25 uM after 12 hrs by Western blotting analysis. It counts as cell-based. In outline: as §1
Sequence of Proto-oncogene tyrosine-protein kinase Src (Homo sapiens) (P12931 2-536 limits assumed): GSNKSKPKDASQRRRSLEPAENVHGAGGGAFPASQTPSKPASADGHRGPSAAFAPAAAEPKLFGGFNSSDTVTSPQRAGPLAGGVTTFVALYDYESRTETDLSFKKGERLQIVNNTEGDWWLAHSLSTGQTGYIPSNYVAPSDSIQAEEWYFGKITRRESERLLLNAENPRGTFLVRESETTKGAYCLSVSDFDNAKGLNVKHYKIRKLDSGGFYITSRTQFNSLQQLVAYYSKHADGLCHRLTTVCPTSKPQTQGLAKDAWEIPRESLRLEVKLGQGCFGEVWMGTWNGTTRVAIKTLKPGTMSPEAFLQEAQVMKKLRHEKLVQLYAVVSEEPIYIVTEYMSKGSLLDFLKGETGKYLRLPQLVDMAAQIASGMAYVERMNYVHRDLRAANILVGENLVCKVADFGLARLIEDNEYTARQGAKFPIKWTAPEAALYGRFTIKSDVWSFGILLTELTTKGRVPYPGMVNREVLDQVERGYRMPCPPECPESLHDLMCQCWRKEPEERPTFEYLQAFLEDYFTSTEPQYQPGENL
Another assay deals with A-375. Kind of assay: Antiproliferative activity against human A-375 cells measured after 48 hrs by MTS assay. Type of assay: functional, cell-based. In outline: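 Cells were exposed to a dose range of inhibitor for 48 h, and viability was read by MTS assay in triplicate. GI50 was taken as the concentration giving 50% growth inhibition, averaged from three independent experiments. A375 was cultured in RPMI-1640 with Glutamax. A549 and NCI-H157 were kept in RPMI-1640, and MIA PaCa-2 and U87-MG in DMEM.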

The test system of the next assay is MDA-MB-468. Kind of assay: Antiproliferative activity against human MDA-MB-468 cells measured after 48 hrs by MTS assay. Type of assay: functional, cell-based.
Assay [17] relates to 451Lu. In words: Antiproliferative activity against human 451Lu cells measured after 48 hrs by MTS assay. Type of assay: functional, cell-based.
Assay [18] deals with 451Lu. Kind of assay: Antiproliferative activity against human SB-590885-sensitive 451Lu cells assessed as reduction in cell viability measured after 48 hrs by MTS assay. It counts as functional. In outline: (§2)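 Melanoma lines were grown in RPMI-1640 with Glutamax at 37 °C and 5% CO2. The resistant 451 Lu-R and MEL 1617-R sublines were maintained with 1 µM PLX4720. Cells were incubated with vehicle or inhibitor over a dose range, and viability was read by MTS assay in triplicate.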

For assay [19], the system named is 451Lu. In words: Antiproliferative activity against human SB-590885-resistant 451Lu cells assessed as reduction in cell viability measured after 48 hrs by MTS assay. Type of assay: functional. The gist of the method: as §2
The subject of assay [20] is MEL1617. In words: Antiproliferative activity against human SB-590885-sensitive MEL1617 cells assessed as reduction in cell viability measured after 48 hrs by MTS assay. Type of assay: functional, cell-based. In outline: as §2
Assay [21] deals with MEL1617. Kind of assay: Antiproliferative activity against human SB-590885-resistant MEL1617 cells assessed as reduction in cell viability measured after 48 hrs by MTS assay. Type of assay: functional, cell-based. In outline: as §2
Assay [22] has as its system 451Lu. In words: Induction of apoptosis in human SB-590885-sensitive 451Lu cells assessed as increase in cleaved caspase-7 expression measured after 12 hrs by Western blot analysis. Type of assay: functional. In outline:
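Sensitive and resistant 451 Lu cells were exposed to a dose range for 12 h before lysis. PARP, cleaved PARP and caspase-7 were detected by western blot against a vinculin loading control; repeated twice.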

Assay [23] deals with 451Lu. Kind of assay: Induction of apoptosis in human SB-590885-resistant 451Lu cells assessed as increase in caspase-3/7 activation incubated for 45 to 60 hrs by IncuCyte Caspase-3/7 reagent based assay. Type of assay: functional. The following applies: time 45-60 hrs. In outline: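 451 Lu-R cells (2000/well) were allowed to adhere for 24 h, then treated with a dose range in full medium containing IncuCyte Caspase-3/7 reagent. Wells were imaged over time with a ×10 objective. Apoptotic cell counts were normalized to percent confluence at the final time point; SEM, n = 3–4.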

SMILES strings stand for the structures. Activity calls are given as the source filed them. The rule behind the calls is not given here.

T1 sequence (P40763 whole entry): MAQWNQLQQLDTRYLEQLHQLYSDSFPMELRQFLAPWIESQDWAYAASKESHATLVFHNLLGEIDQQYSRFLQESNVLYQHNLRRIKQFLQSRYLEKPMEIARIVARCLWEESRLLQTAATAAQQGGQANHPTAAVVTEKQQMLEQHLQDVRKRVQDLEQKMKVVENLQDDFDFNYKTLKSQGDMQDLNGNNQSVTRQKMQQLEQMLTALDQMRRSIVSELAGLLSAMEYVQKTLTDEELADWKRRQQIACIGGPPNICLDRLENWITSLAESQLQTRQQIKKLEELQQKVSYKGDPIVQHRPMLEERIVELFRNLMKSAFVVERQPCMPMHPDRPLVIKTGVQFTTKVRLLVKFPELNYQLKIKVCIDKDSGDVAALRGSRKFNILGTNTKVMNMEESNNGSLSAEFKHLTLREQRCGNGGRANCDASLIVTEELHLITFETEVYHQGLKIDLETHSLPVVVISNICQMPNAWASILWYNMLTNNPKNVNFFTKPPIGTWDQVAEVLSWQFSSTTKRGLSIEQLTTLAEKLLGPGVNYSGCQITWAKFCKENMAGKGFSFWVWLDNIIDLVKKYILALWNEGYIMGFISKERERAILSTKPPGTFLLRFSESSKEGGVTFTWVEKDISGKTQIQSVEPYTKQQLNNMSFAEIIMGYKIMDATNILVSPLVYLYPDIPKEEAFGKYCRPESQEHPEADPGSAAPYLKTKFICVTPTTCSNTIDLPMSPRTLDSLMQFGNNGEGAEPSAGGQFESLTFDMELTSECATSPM

As a reminder, the IC50 is the concentration that inhibits the measured activity by half. Take `C=CCn1c(SCC(=O)Nc2ccc(/C(C)=N\O)cc2)nnc1-c1cc(-c2ccc(Cl)cc2)nc2ccccc12`: the inhibition result in assay [1] and in assay [2] was “Active” each time. Moreover, the inhibition entry in [3] was “Dose-dependent effect”. The IC50 in assay [4] is 7.9 µM.

For `C=CCn1c(SCC(=O)Nc2ccc(/C(C)=N\O)cc2)nnc1-c1cc(-c2ccccc2)nc2ccccc12`, the inhibition of growth at 10 µM in the assay with MCF7 was determined as 76%. Moreover, the inhibition entry in assay [5], in [6], in assay [7], in assay [8], in assay [9] and in assay [10] was “Active” in each case. The inhibition result in assay [11] and in assay [12] was “Active” throughout. The inhibition entry in assay [13], in assay [14], in [15] and in assay [16] was “inactive” each time. Moreover, the outcome in the assay with A-375, in the assay with MDA-MB-468 and with 451Lu [17] was Active. In addition, the Activity result in the assay with 451Lu [18], in the assay with 451Lu [19], in the assay with MEL1617 [20], with MEL1617 [21], with 451Lu [22] and in the assay with 451Lu [23] was “Dose-dependent effect” throughout. Also, in [3], the inhibition result was “Dose-dependent effect”. In addition, the IC50 in [4] came out at 6.3 µM.
